Measurements: ChEMBL document CHEMBL1137710, “Synthesis and in vitro antitumor activity of new quinoxaline derivatives” (2009)

Assays:
Assay type in all cases: functional
[1] = test system: SK-MEL-2; assay: Growth inhibition of human SK-MEL-2 cells after 48 hrs by sulforhodamine B assay; settings: SK-MEL-2, 48 h
Method in brief: (§1)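 NCI 60-human-tumor-cell-line panel, with compounds tested over a 5-log dose range. Values are taken from dose-response curves as log10 molar concentrations: GI50 is 50% net growth inhibition, TGI is total growth inhibition, and LC50 is 50% net cell death.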

[2] = test system: EKVX; assay: Growth inhibition of human EKVX cells after 48 hrs by sulforhodamine B assay; method in brief: as §1
[3] = test system: NCI-H322M; assay: Growth inhibition of human NCI-H322M cells after 48 hrs by sulforhodamine B assay; method in brief: as §1
[4] = test system: 786-0; assay: Growth inhibition of human 786-0 cells after 48 hrs by sulforhodamine B assay; settings: 786-0, 48 h; method in brief: as §1
[5] = test system: BT-549; assay: Growth inhibition of human BT549 cells after 48 hrs by sulforhodamine B assay; settings: BT-549, 48 h; method in brief: as §1
[6] = test system: LOX IMVI; assay: Growth inhibition of human LOXIMVI cells after 48 hrs by sulforhodamine B assay; method in brief: as §1
[7] = Growth inhibition of human Hs 578T cells after 48 hrs by sulforhodamine B assay; method in brief: as §1
[8] = test system: HT-29; assay: Growth inhibition of human HT-29 cells after 48 hrs by sulforhodamine B assay; settings: HT-29, 48 h; method in brief: as §1
[9] = test system: MOLT-4; assay: Growth inhibition of human MOLT4 cells after 48 hrs by sulforhodamine B assay; settings: MOLT-4, 48 h; method in brief: as §1
[10] = test system: Malme-3M; assay: Growth inhibition of human MALME-3M cells after 48 hrs by sulforhodamine B assay; method in brief: as §1
[11] = test system: K562; assay: Growth inhibition of human K562 cells after 48 hrs by sulforhodamine B assay; settings: K562, 48 h; method in brief: as §1
[12] = test system: SF-539; assay: Growth inhibition of human SF539 cells after 48 hrs by sulforhodamine B assay; settings: SF-539, 48 h; method in brief: as §1
[13] = test system: NCI-H522; assay: Growth inhibition of human NCI-H522 cells after 48 hrs by sulforhodamine B assay; settings: NCI-H522, 48 h; method in brief: as §1
[14] = test system: OVCAR-5; assay: Growth inhibition of human OVCAR5 cells after 48 hrs by sulforhodamine B assay; settings: OVCAR-5, 48 h; method in brief: as §1
[15] = test system: HOP-62; assay: Growth inhibition of human HOP62 cells after 48 hrs by sulforhodamine B assay; settings: HOP-62, 48 h; method in brief: as §1
[16] = test system: T47D; assay: Growth inhibition of human T47D cells after 48 hrs by sulforhodamine B assay
Method in brief: (§2)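 Run in the NCI 60-human-tumour-cell-line panel, tested over a 5-log dose range. Dose–response curves gave three values per cell line, each as a log10 molar concentration: GI50 (50% inhibition of net cell growth), TGI (total inhibition of net growth) and LC50 (50% net cell death). The mean graph midpoint is the arithmetic mean over all lines, with insensitive lines entered at the highest concentration tested.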

[17] = test system: SNB-75; assay: Growth inhibition of human SNB75 cells after 48 hrs by sulforhodamine B assay; settings: SNB-75, 48 h; method in brief: as §2
[18] = test system: NCI/ADR-RES; assay: Growth inhibition of human NCI/ADR-RES cells after 48 hrs by sulforhodamine B assay; method in brief: as §1
[19] = test system: CCRF-CEM; assay: Growth inhibition of human CCRF-CEM cells after 48 hrs by sulforhodamine B assay; method in brief: as §1
[20] = test system: KM12; assay: Growth inhibition of human KM12 cells after 48 hrs by sulforhodamine B assay; settings: KM12, 48 h; method in brief: as §1
[21] = test system: HL-60(TB); assay: Growth inhibition of human HL-60(TB) cells after 48 hrs by sulforhodamine B assay; settings: HL-60, 48 h
Method in brief: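 Tested only on compounds active in a three-line prescreen, in the NCI 60-human-tumour-cell-line panel over a 5-log dose range. Values come from dose–response curves as log10 molar GI50, the concentration inhibiting 50% net cell growth. Log10 TGI (total growth inhibition) and log10 LC50 (50% net cell death) were derived too. Mean graph midpoints include insensitive lines at the highest concentration tested.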

[22] = test system: CAKI-1; assay: Growth inhibition of human Caki1 cells after 48 hrs by sulforhodamine B assay; settings: CAKI-1, 48 h; method in brief: as §1
[23] = test system: HOP-92; assay: Growth inhibition of human HOP92 cells after 48 hrs by sulforhodamine B assay; settings: HOP-92, 48 h; method in brief: as §1
[24] = test system: OVCAR-3; assay: Growth inhibition of human OVCAR-3 cells after 48 hrs by sulforhodamine B assay; settings: OVCAR-3, 48 h; method in brief: as §1
[25] = test system: ACHN; assay: Growth inhibition of human ACHN cells after 48 hrs by sulforhodamine B assay
[26] = test system: UO-31; assay: Growth inhibition of human UO31 cells after 48 hrs by sulforhodamine B assay; settings: UO-31, 48 h; method in brief: as §2
[27] = test system: HCT-15; assay: Growth inhibition of human HCT15 cells after 48 hrs by sulforhodamine B assay; settings: HCT-15, 48 h; method in brief: as §1
[28] = test system: SR; assay: Growth inhibition of human SR cells after 48 hrs by sulforhodamine B assay; method in brief: as §2
[29] = read-out: pLC50 (the source's name) (converted)

COc1ccc(CNc2nc3cc(N)cc(N)c3nc2-c2ccccc2)cc1OC
GI50 [1]: 8.71 µM | CC50 [1, 29]: > 100 µM | TGI ([1]; read-out: pTGI (converted)): 30.2 µM | GI50 [2]: 5.89 µM | LC50 (50% net cell kill) [2]: > 100 µM | TGI ([2]; read-out: pTGI (converted)): 30.2 µM | GI50 [3]: 22.9 µM | LC50 [3]: 100 µM | TGI ([3]; read-out: pTGI (converted)): 47.9 µM | GI50 [4]: 15.5 µM | CC50 [4, 29]: 75.9 µM | TGI ([4]; read-out: pTGI (converted)): 34.7 µM | GI50 [5]: 13.5 µM | CC50 [5, 29]: 79.4 µM | TGI ([5]; read-out: pTGI (converted)): 32.4 µM | GI50 [6]: 3.09 µM | LC50 [6]: > 100 µM | TGI ([6]; read-out: pTGI (converted)): 14.1 µM | GI50 [7]: 33.9 µM | CC50 [7, 29]: > 100 µM | TGI ([7]; read-out: pTGI (converted)): > 100 µM | GI50 [8]: 1.86 µM | LC50 [8]: > 100 µM | TGI ([8]; read-out: pTGI (converted)): 24.5 µM | GI50 [9]: 3.47 µM | LC50 [9]: > 100 µM | TGI ([9]; read-out: pTGI (converted)): > 100 µM | GI50 [10]: 5.62 µM | CC50 [10, 29]: 47.9 µM | TGI ([10]; read-out: pTGI (converted)): 18.6 µM | GI50 [11]: 6.03 µM | LC50 [11]: > 100 µM | TGI ([11]; read-out: pTGI (converted)): > 100 µM | GI50 [12]: 20 µM | LC50 [12]: > 100 µM | TGI ([12]; read-out: pTGI (converted)): 45.7 µM | GI50 [13]: 2.69 µM | LC50 [13]: 63.1 µM | TGI ([13]; read-out: pTGI (converted)): 6.31 µM | GI50 [14]: 20.9 µM | CC50 [14, 29]: 81.3 µM | TGI ([14]; read-out: pTGI (converted)): 41.7 µM | GI50 [15]: 18.2 µM | LC50 [15]: 64.6 µM | TGI ([15]; read-out: pTGI (converted)): 34.7 µM | GI50 [16]: 4.47 µM | CC50 [16, 29]: > 100 µM | TGI ([16]; read-out: pTGI (converted)): > 100 µM | GI50 [17]: 16.2 µM | LC50 [17]: 97.7 µM | TGI ([17]; read-out: pTGI (converted)): 39.8 µM | GI50 [18]: 17.8 µM | CC50 [18, 29]: > 100 µM | TGI ([18]; read-out: pTGI (converted)): 66.1 µM | GI50 [19]: 3.47 µM | LC50 [19]: > 100 µM | TGI ([19]; read-out: pTGI (converted)): 70.8 µM | GI50 [20]: 13.2 µM | LC50 (50% net cell kill) [20]: 72.4 µM | TGI ([20]; read-out: pTGI (converted)): 30.9 µM | GI50 [21]: 3.16 µM | LC50 [21]: > 100 µM | TGI ([21]; read-out: pTGI (converted)): 81.3 µM | GI50 [22]: 11.2 µM | CC50 [22, 29]: 53.7 µM | TGI ([22]; read-out: pTGI (converted)): 24.5 µM | GI50 [23]: 13.5 µM | LC50 (50% net cell death) [23]: 66.1 µM | TGI ([23]; read-out: pTGI (converted)): 29.5 µM | GI50 [24]: 1.32 µM | CC50 [24, 29]: 8.51 µM | TGI ([24]; read-out: pTGI (converted)): 3.31 µM | GI50 [25]: 13.8 µM | CC50 [25, 29]: 81.3 µM | TGI ([25]; read-out: pTGI (converted)): 33.1 µM | GI50 [26]: 13.5 µM | CC50 [26, 29]: > 100 µM | TGI ([26]; read-out: pTGI (converted)): 45.7 µM | GI50 [27]: 30.2 µM | LC50 [27]: > 100 µM | TGI ([27]; read-out: pTGI (converted)): > 100 µM | GI50 [28]: 3.31 µM | LC50 (concentration giving 50% net cell death) [28]: > 100 µM | TGI ([28]; read-out: pTGI (converted)): 18.2 µM
